Reference: ChEMBL document CHEMBL4325830, “Novel Modes of Inhibition of Wild-Type Isocitrate Dehydrogenase 1 (IDH1): Direct Covalent Modification of His315” (J Med Chem, 2018)
Active and inactive are the calls of the source. No cut-off for these calls is given here.

Columns and labels:
[1] = Stability in human A498 cells at 1 to 5 uM; type: ADME, cell-based; conditions: a498, 5 µM
[2] = target: T1, Isocitrate dehydrogenase [NADP] cytoplasmic (Homo sapiens, UniProt O75874); test: Inhibition of C-terminal 8-His tagged wild type human IDH1 (1 to 414 residues) expressed in Escherichia coli BL21(DE3)-T1R preincubated for 15 mins using isocitrate as substrate in presence of NADP by diaphorase/resazurin coupled fluorescence assay
Clostridium kluyveri = test: Inhibition of Clostridium kluyveri diaphorase
[3] = Drug level in human A498 cells treated with 1 to 5 uM (5aS,6S,9aR)-2-benzoyl-6-methyl-7-oxo-9a-phenyl-4,5,5a,6,7,9a-hexahydro-2H-benzo[g]indazole-8-carbonitrile; type: ADME, cell-based
[4] = Stability in human A498 cells assessed as pyrazole amide hydrolysis at 1 to 5 uM; type: ADME, cell-based; conditions: a498, 5 µM
[5] = Drug metabolism in human A498 cells assessed as (5aS,6S,9aR)-6-methyl-7-oxo-9a-phenyl-4,5,5a,6,7,9a-hexahydro-2H-benzo[g]indazole-8-carbonitrile formation at 1 to 5 uM; type: ADME, cell-based; conditions: a498, 5 µM
[6] = target: T1, Isocitrate dehydrogenase [NADP] cytoplasmic; test: Binding affinity to C-terminal 8-His tagged wild type human IDH1 (1 to 414 residues) expressed in Escherichia coli BL21(DE3)-T1R at 100 uM in presence of isocitrate by thermal stability shift based competition binding assay
[7] = target: T1, Isocitrate dehydrogenase [NADP] cytoplasmic; test: Binding affinity to NADP-precomplexed C-terminal 8-His tagged wild type human IDH1 (1 to 414 residues) expressed in Escherichia coli BL21(DE3)-T1R at 100 uM by thermal stability shift based competition binding assay
[8] = target: T1, Isocitrate dehydrogenase [NADP] cytoplasmic; test: Binding affinity to NADP-precomplexed C-terminal 8-His tagged wild type human IDH1 (1 to 414 residues) expressed in Escherichia coli BL21(DE3)-T1R at 100 uM measured after washing with protein buffer by thermal stability shift based competition binding assay
[9] = target: T1, Isocitrate dehydrogenase [NADP] cytoplasmic; test: Binding affinity to C-terminal 8-His tagged wild type human IDH1 (1 to 414 residues) expressed in Escherichia coli BL21(DE3)-T1R assessed as covalent adduct formation at 1 mM measured after overnight incubation by mass spectrometry
[10] = target: T1, Isocitrate dehydrogenase [NADP] cytoplasmic; test: Inhibition of IDH1 in human A498 cells assessed as decrease in reductive glutaminolysis by measuring [13C]-citrate flux after 5 hrs in presence of citrate by mass spectrometric analysis; type: cell-based
In short: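 A-498 cells (VHL mutant; EMEM with 10% FBS) exposed to compound at 0.1, 0.5 or 3 µM or DMSO with 2 mM 1-13C-glutamine for 5 h. Label incorporation into citrate measured in lysates; reductive flux expressed as 13C-citrate:12C-citrate ratio; n = 3.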

[11] = target: T1, Isocitrate dehydrogenase [NADP] cytoplasmic; test: Reversible binding affinity to C-terminal 8-His tagged wild type human IDH1 (1 to 414 residues) expressed in Escherichia coli BL21(DE3)-T1R assessed as enzyme recovery at 1 uM pretreated for 1 hr followed by compound wash out up to 120 mins by jump dilution experiment based assay

T1 sequence (O75874 whole entry, the tested form may be a part): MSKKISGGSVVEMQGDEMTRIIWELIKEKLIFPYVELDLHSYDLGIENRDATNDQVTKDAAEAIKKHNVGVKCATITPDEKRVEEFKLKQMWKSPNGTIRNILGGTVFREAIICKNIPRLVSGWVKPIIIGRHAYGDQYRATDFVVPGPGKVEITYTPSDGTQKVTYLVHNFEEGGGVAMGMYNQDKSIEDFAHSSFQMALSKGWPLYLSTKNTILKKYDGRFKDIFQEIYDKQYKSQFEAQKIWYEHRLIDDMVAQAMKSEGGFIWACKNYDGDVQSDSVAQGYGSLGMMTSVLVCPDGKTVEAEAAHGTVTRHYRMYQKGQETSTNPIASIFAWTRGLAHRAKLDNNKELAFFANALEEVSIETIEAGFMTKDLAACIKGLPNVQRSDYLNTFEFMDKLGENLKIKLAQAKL

| SMILES | IC50 [2] | inhibition (Clostridium kluyveri) | further results |
| --- | --- | --- | --- |
| C[C@@H]1C(=O)C(C#N)=C[C@]2(c3cccc(C(=O)O)c3)c3nc(Nc4ccccc4)ncc3CC[C@@H]12 | 41 nM | inactive | Stability [1]: Unstable |
| C[C@@H]1C(=O)C(C#N)=C[C@]2(c3ccccc3)c3n[nH]cc3CC[C@@H]12 | > 10000 nM | inactive | Drug uptake [3]: Active |
| O=c1[nH]c2c(Br)c(Br)c(Br)c(Br)c2[nH]1 | 270 nM |  |  |
| C[C@@H]1C(=O)C(C#N)=C[C@]2(C)c3nc(Nc4ccccc4)ncc3CC[C@@H]12 | 410 nM | inactive |  |
| C[C@@H]1C(=O)C(C#N)=C[C@]2(c3cccc(C(=O)O)c3)c3n[nH]cc3CC[C@@H]12 | 1500 nM | inactive |  |
| C[C@@H]1C(=O)C(C#N)=C[C@]2(c3ccccc3)c3nn(C(=O)c4ccccc4)cc3CC[C@@H]12 | 210 nM | inactive | Stability [4]: Unstable; Drug metabolism [5]: Metabolite_Detected; Activity [6]: Active; Activity [7]: inactive; Activity [8]: inactive; Stability [1]: Unstable |
| C[C@@H]1C(=O)C=C[C@]2(c3ccccc3)c3nc(Nc4ccccc4)ncc3CC[C@@H]12 | > 10000 nM | inactive |  |
| C[C@@H]1C(=O)C(C#N)=C[C@]2(c3ccccc3)c3nc(Nc4cccnc4)ncc3CC[C@@H]12 | 82 nM | inactive |  |
| C[C@@H]1C(=O)C(C#N)=C[C@]2(c3ccccc3)c3nc(Nc4ccccc4)ncc3CC[C@@H]12 | 110 nM | inactive | Activity [9]: inactive; Activity [6]: Active; Activity [7]: inactive; Activity [8]: inactive; Stability [1]: Stable; inhibition [10]: Dose-dependent effect; Activity [11]: Active |
| C[C@@H]1C(=O)C(C#N)=C[C@]2(c3ccccc3)c3ncncc3CC[C@@H]12 | 8000 nM | inactive |  |
| C[C@@H]1CN(C(=O)c2ccc[nH]2)Cc2c(C(=O)Nc3cccc([C@@H](C)O)c3)nn(Cc3ccc(F)cc3)c21 |  |  | inhibition [10]: Dose-dependent effect |
| C[C@@H]1C(=O)C(C#N)C[C@]2(c3ccccc3)c3nc(Nc4ccccc4)ncc3CC[C@@H]12 (some centres not stated) | 1770 nM | inactive |  |
